In brackets after ≈: the same amount, converted by molar mass.
Columns and labels:
Plasmodium falciparum [1] = test: Antiplasmodial activity against chloroquine-sensitive Plasmodium falciparum 3D7 infected in human red blood cells assessed as growth inhibition by SYBR Green fluorescence assay; type: functional, organism-based, RBC; details: 3D7, Erythrocyte
In short: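 P. falciparum 3D7 grown in 5% human red cells in RPMI 1640 (pH 7.3) with 0.5% Albumax II, hypoxanthine and gentamicin at 37°C under 1% O₂/3% CO₂. Growth measured by SYBR green fluorescence (ex 485/em 528 nm), with mefloquine as assay control. EC50 calculated.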

Plasmodium falciparum [2] = test: Antiplasmodial activity against drug resistant Plasmodium falciparum D6 by [3H]hypoxanthine incorporation assay; type: functional, organism-based
In short: (§1)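 Strains (K1, W2, 7G8, TM90C2A, D6, V1/S resistant; NF54 sensitive) cultured by the Trager and Jensen method; EC50 determined in vitro from [3H]hypoxanthine incorporation.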

[3] = Tmax in NMRI mouse at 10 mg/kg, po administered as gavage by UPLC-MS/MS analysis; type: ADME, organism-based; details: in vivo
In short: (§2)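 Female NMRI mice (n=3) dosed by oral gavage as a solution at 10 mg free base/kg (10 mL/kg; vehicle 5 or 10% DMSO, 40% PEG400). Blood levels measured by UPLC-MS/MS. Parameters derived from the blood concentration-time curve.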

Plasmodium falciparum [4] = test: Antiplasmodial activity against late stage (IV/V) Plasmodium falciparum NF54 gametocytes transfected with GFP-LUC assessed as growth inhibition incubated for 72 hrs by mitotracker Red-CMXROS dye based fluorescence microscopic analysis; type: functional, organism-based; details: NF54, 72 h
In short: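 NF54 pfs16-LUC-GFP stage IV–V gametocytes (10% parasitaemia, 0.1% haematocrit) exposed to compound in 0.4% DMSO, three concentrations per log, for 72 h at 37°C under 5% CO2/5% O2/90% N2. MitoTracker Red CM-H2Xros then added for 16 h and viable gametocytes counted by imaging.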

Plasmodium falciparum [5] = test: Antiplasmodial activity against drug resistant Plasmodium falciparum K1 by [3H]hypoxanthine incorporation assay; type: functional, organism-based; in short: as §1
Plasmodium falciparum [6] = test: Antiplasmodial activity against drug resistant Plasmodium falciparum W2 by [3H]hypoxanthine incorporation assay; type: functional, organism-based; in short: as §1
Plasmodium berghei [7] = test: Antiplasmodial activity against Plasmodium berghei ANKA infected in NMRI mouse assessed as reduction in parasitemia at 10 mg/kg, po QD for 4 days; type: functional; design: scale not given: the % may be the effect or the level left; details: time 4 day
In short: (§3)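 Female NMRI mice (n=3 per group, randomized, not blinded) infected with GFP-transfected P. berghei ANKA. Oral dosing once daily for 4 days in 10% DMSO/40% PEG400/50% water or HPMC suspension vehicle. Parasitaemia measured by flow cytometry on blood collected 96 h after infection. Mice watched for toxicity over 4 h post-dose each day.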

[8] = Intrinsic clearance in Sprague-Dawley rat liver microsomes at 0.5 uM in presence of NADPH incubated upto 30 mins by UPLC-MS/MS analysis; type: ADME, Microsome; details: 0.5 h
In short: (§4)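 Compound at 0.5 μM incubated with female CD1 mouse, male Sprague-Dawley rat or pooled human liver microsomes (0.5 mg/mL, 50 mM potassium phosphate, pH 7.4). Reaction started with excess NADPH. Samples taken at 0-30 min, quenched in acetonitrile, analysed by UPLC-MS/MS. Verapamil used as control, single time course.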

Plasmodium berghei [9] = test: Antiplasmodial activity against Plasmodium berghei ANKA infected in NMRI mouse assessed as survival days at 1 mg/kg, po QD for 4 days; type: functional; details: time 4 day
Plasmodium berghei [10] = test: Antiplasmodial activity against Plasmodium berghei infected in NMRI mouse assessed as reduction in parasitemia at 3 mg/kg, po QD for 4 days; type: functional; design: scale not given: the % may be the effect or the level left; details: time 4 day; in short: as §3
[11] = AUC in NMRI mouse at 10 mg/kg, po administered as gavage by UPLC-MS/MS analysis; type: ADME, organism-based; design: dose 10 mg/kg; details: in vivo; in short: as §2
Plasmodium falciparum [12] = test: Antiplasmodial activity against drug resistant Plasmodium falciparum […] [3H]hypoxanthine incorporation assay; type: functional, organism-based; in short: as §1
[13] = Permeability of the compound at 10 uM incubated for 5 hrs by UPLC-MS/MS analysis based PAMPA method; type: ADME; details: read-out: permeability
In short: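 PAMPA run on a lipid-oil-lipid tri-layer filter at pH 7.4. Compound at 10 μM in PBS (DMSO ≤5%) in donor wells, PBS in acceptor wells, kept 5 h at room temperature. Both compartments quantified by UPLC-MS/MS. Data accepted only when recovery exceeded 70%.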

Plasmodium berghei [14] = test: Antiplasmodial activity against Plasmodium berghei ANKA infected in NMRI mouse assessed as reduction in parasitemia at 30 mg/kg, po QD for 4 days; type: functional; design: scale not given: the % may be the effect or the level left; details: time 4 day; in short: as §3
Plasmodium falciparum [15] = test: Antiplasmodial activity against drug resistant Plasmodium falciparum TM90C2A by [3H]hypoxanthine incorporation assay; type: functional, organism-based; in short: as §1
[16] = Cmax in NMRI mouse at 10 mg/kg, po administered as gavage by UPLC-MS/MS analysis; type: ADME, organism-based; design: route oral, dose 10 mg/kg; details: in vivo; in short: as §2
Plasmodium yoelii = test: Antiplasmodial activity against Plasmodium yoelli liver stage forms; type: functional, organism-based
[17] = Volume of distribution at steady state in NMRI mouse at 3 mg/kg, iv administered as bolus dose by UPLC-MS/MS analysis; type: ADME, organism-based; details: in vivo, read-out: Vdss
In short: (§5)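 Intravenous bolus solution, 3 mg free base/kg (5 mL/kg; 10% DMSO, 90% saline), given to female NMRI mice (n=3). Compound level in blood determined by UPLC-MS/MS. PK parameters derived from the blood concentration-time curve.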

Plasmodium berghei [18] = test: Antiplasmodial activity against Plasmodium berghei ookinete form assessed as growth inhibition incubated for 22 hrs by GFP-based fluorescence microscopic analysis; type: functional, organism-based
[19] = Oral bioavailability in NMRI mouse at 10 mg/kg administered via gavage by UPLC-MS/MS analysis; type: ADME, organism-based; details: in vivo; in short: as §2
Plasmodium berghei [20] = test: Antiplasmodial activity against Plasmodium berghei ANKA infected in NMRI mouse assessed as survival days at 3 mg/kg, po QD for 4 days; type: functional; details: time 4 day
Plasmodium falciparum [21] = test: Antiplasmodial activity against drug resistant Plasmodium falciparum V1/S by [3H]hypoxanthine incorporation assay; type: functional, organism-based; in short: as §1
Plasmodium falciparum [22] = test: Antiplasmodial activity against drug resistant Plasmodium falciparum 7G8 by [3H]hypoxanthine incorporation assay; type: functional, organism-based; in short: as §1
Plasmodium berghei [23] = test: Antiplasmodial activity against GFP-transfected Plasmodium berghei ANKA infected in NMRI mouse assessed as reduction in parasitemia by measuring effective dose administered once daily oral dose for 4 days; type: functional; details: 96 h, time 4 day; in short: as §3
MRC5 = test: Antiproliferative activity against human MRC5 cells assessed as reduction in cell viability after 68 hrs by resazurin dye based fluorescence assay; details: MRC5, 68 h
In short: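 MRC-5 fibroblasts plated overnight as monolayers, exposed to compound pre-diluted in MEM for 68 h. Resazurin then added (final 50 μM) for 3 h, fluorescence read at ex 528/em 590 nm. Signal converted to % inhibition against high- and no-inhibition controls. Plates accepted at Z' > 0.5.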

[24] = Hepatic extraction in rat during hepatic portal vein study; type: ADME; details: read-out: ERH
[25] = Intrinsic clearance in human liver microsomes at 0.5 uM in presence of NADPH incubated upto 30 mins by UPLC-MS/MS analysis; type: ADME, Microsome; details: 0.5 h; in short: as §4
[26] = Intrinsic clearance in rat hepatocytes; type: ADME, cell-based, Hepatocyte
Plasmodium berghei [27] = test: Antiplasmodial activity against Plasmodium berghei ANKA infected in NMRI mouse assessed as reduction in parasitemia at 1 mg/kg, po QD for 4 days; type: functional; design: scale not given: the % may be the effect or the level left; details: time 4 day; in short: as §3
[28] = biological target: Voltage-gated inwardly rectifying potassium channel KCNH2 (Homo sapiens, UniProt Q12809); test: Inhibition of human ERG by IonWorks patch-clamp electrophysiology method
Sequence of Voltage-gated inwardly rectifying potassium channel KCNH2 (Q12809 whole entry): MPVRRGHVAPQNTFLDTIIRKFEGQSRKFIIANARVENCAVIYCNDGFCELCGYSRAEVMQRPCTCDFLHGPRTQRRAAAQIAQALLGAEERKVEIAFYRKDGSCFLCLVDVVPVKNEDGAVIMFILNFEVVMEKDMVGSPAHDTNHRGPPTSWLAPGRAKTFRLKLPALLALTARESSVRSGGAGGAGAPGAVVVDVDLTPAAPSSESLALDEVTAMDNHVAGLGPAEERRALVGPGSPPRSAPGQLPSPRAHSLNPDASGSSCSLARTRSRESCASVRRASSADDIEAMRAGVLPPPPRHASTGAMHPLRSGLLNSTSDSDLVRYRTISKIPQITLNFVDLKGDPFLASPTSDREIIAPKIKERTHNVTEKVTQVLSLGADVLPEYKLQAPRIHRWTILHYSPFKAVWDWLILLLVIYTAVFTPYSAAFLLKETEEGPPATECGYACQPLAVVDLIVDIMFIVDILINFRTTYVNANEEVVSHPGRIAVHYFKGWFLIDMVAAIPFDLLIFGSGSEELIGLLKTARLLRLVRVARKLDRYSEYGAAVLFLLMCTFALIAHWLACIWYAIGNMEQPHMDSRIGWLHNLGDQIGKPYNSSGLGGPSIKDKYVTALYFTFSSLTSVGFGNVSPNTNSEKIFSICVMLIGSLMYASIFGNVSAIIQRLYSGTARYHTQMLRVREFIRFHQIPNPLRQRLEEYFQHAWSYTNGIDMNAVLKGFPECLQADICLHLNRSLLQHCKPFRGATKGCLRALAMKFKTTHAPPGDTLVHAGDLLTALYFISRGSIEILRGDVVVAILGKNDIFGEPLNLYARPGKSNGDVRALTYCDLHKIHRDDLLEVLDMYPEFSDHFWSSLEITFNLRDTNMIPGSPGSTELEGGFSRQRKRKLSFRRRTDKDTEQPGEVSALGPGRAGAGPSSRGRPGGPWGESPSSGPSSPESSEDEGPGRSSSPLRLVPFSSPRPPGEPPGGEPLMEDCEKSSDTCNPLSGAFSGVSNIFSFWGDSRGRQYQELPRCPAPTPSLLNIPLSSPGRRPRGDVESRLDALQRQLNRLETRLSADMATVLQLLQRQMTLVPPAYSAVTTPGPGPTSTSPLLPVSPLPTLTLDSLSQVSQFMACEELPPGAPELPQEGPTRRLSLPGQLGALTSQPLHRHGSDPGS
In short: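 hERG K⁺ channel inhibition measured by IonWorks patch-clamp electrophysiology. Eight-point concentration-response curves made from 3-fold serial dilutions down from the maximum final assay concentration. Each curve generated on 2 occasions.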

[29] = Intrinsic clearance in CD1 mouse liver microsomes at 0.5 uM in presence of NADPH incubated upto 30 mins by UPLC-MS/MS analysis; type: ADME, Microsome; details: 0.5 h; in short: as §4
[30] = Protein binding in CD1 mouse plasma measured after 5 hr by UPLC-MS/MS analysis based equilibrium dialysis method; type: ADME, cell-free; details: mouse, 5 h
In short: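 Equilibrium dialysis of female CD1 mouse plasma spiked at 10 μg/mL (12-14 kDa membrane) against isotonic buffer for 5 h at ~37°C with shaking. Unbound fraction taken as the buffer/plasma peak-area ratio by UPLC-MS/MS. n=6 replicates, run in triplicate.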

[31] = Kinetic aqueous solubility of the compound by laser nephelometry; type: physicochemical; details: read-out: Kinetic_solubility
In short: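 Kinetic solubility measured by laser nephelometry. DMSO serial dilutions diluted into water to give final 100–5 μg/mL at 1.0% DMSO. Read immediately, in triplicate aliquots.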

[32] = Clearance in NMRI mouse blood at 3 mg/kg, iv administered as bolus dose by UPLC-MS/MS analysis; type: ADME, organism-based; in short: as §5
Plasmodium berghei [33] = test: Antiplasmodial activity against Plasmodium berghei ANKA infected in NMRI mouse assessed as survival days at 10 mg/kg, po QD for 4 days; type: functional; details: time 4 day
Plasmodium berghei [34] = test: Antiplasmodial activity against Plasmodium berghei ANKA infected in NMRI mouse assessed as survival days at 30 mg/kg, po QD for 4 days; type: functional; details: time 4 day
[35] = Half-life in NMRI mouse at 3 mg/kg, iv administered as bolus dose by UPLC-MS/MS analysis; type: ADME, organism-based; details: in vivo; in short: as §5

O=C(NCCN1CCCC1)c1cc(NCCC2CCOCC2)nc2ccc(Cl)cc12
EC50 (Plasmodium falciparum [1]): 6 nM
EC50 (Plasmodium falciparum [2]): 0.7 nM
Tmax [3]: 0.5 h
EC50 (Plasmodium falciparum [4]): 39 nM
EC50 (Plasmodium falciparum [5]): 0.8 nM
EC50 (Plasmodium falciparum [6]): 0.6 nM
Activity (Plasmodium berghei [7]): 99.9%
CLH [8]: 0.8 mL/min/g
Survival (Plasmodium berghei [9]): 7 days
Activity (Plasmodium berghei [10]): 98%
AUC [11]: 1210 ng·h/mL
EC50 (Plasmodium falciparum [12]): 0.5 nM
Papp at 5 h, 10 µM [13]: 4.8 ×10⁻⁶ cm/s
Activity (Plasmodium berghei [14]): 99.9%
EC50 (Plasmodium falciparum [15]): 0.5 nM
Cmax [16]: 193 ng/mL
EC50 (Plasmodium yoelii): 1 nM
Vd [17]: 7.4 L/kg
EC50 (Plasmodium berghei [18]): 14 nM
bioavailability [19]: 23%
Survival (Plasmodium berghei [20]): 6 days
EC50 (Plasmodium falciparum [21]): 0.9 nM
EC50 (Plasmodium falciparum [22]): 0.7 nM
ED90 (Plasmodium berghei [23]): 1 mg/kg
EC50 (MRC5): 31000 nM
hepatic extraction ratio [24]: 0.76
CLH [25]: 1 mL/min/g
CLH [26]: 3 mL/min/g
Activity (Plasmodium berghei [27]): 90%
IC50 [28]: > 11000 nM
CLH [29]: 2 mL/min/g
PPB [30]: 77%
solubility kinetic [31]: 230 µM (≈ 99.1 µg/mL)
clearance [32]: 34 mL/min/kg
Survival (Plasmodium berghei [33]): 8 days
Survival (Plasmodium berghei [34]): 10 days
half-life [35]: 2.9 h

From ChEMBL document CHEMBL4680079, “Discovery of a Quinoline-4-carboxamide Derivative with a Novel Mechanism of Action, Multistage Antimalarial Activity, and Potent in Vivo Efficacy” (J Med Chem, 2016)
